Data on 22 molecules can be found in ChEMBL document CHEMBL1143208, “Structure and property based design of factor Xa inhibitors: biaryl pyrrolidin-2-ones incorporating basic heterocyclic motifs” (Bioorg Med Chem Lett, 2008).

Series [1] can be described thus: Distribution coefficient, log D of the compound. The series is classed as physicochemical. The settings on record: chromatographic hydrophobicity index (CHI) at pH 7.4. The gist of the method:
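Measured hydrophobicity expressed as a chromatographic hydrophobicity index (CHI) logD at pH 7.4.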

Series [2] is described as follows: Oral bioavailability in Sprague-Dawley rat. The settings on record: in vivo. Format: ADME, organism-based. The gist of the method:
(§1)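 Male Sprague–Dawley rats dosed intravenously and orally, with pharmacokinetic parameters derived from both routes.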

Series [3] is described as follows: Volume of distribution at steady state in Sprague-Dawley rat. The settings on record: in vivo, read-out: Vdss. Format: ADME, organism-based. The gist of the method:
as §1

Series [4] can be described thus: Half life in Sprague-Dawley rat. The series is classed as ADME, organism-based. The settings on record: in vivo. The gist of the method: as §1
Series [5] in a line: Plasma clearance in Sprague-Dawley rat. Format: ADME, organism-based. Summed up:
as §1

Series [6] is described as follows: Dissociation constant, pKa of the compound. Format: physicochemical.

For `C/C(=C\S(=O)(=O)NC1CCN(c2ccc(-n3ccnc3CN(C)C)cc2F)C1=O)c1ccc(Cl)s1` (configuration not stated), the logD in series [1] stood at 2.44. Besides, the bioavailability in series [2] was 16%. Also, the Vd in series [3] worked out at 0.7 L/kg. Further, the half-life in series [4] was 48 min. The molecule further displayed a clearance in series [5] of 18 mL/min/kg.
In series [1], `O=C1C(NS(=O)(=O)/C=C/c2ccc(Cl)s2)CCN1c1ccc(-n2ccnc2CN2CCOCC2)cc1F` (configuration not stated) yielded a pH-dependent lipophilicity (logD) of 2.28. Moreover, the pKa in series [6] was determined as 5.75.
The like results for `O=C1C(NS(=O)(=O)/C=C/c2ccc(Cl)s2)CCN1c1ccc(-n2ccnc2CN2CCCC2)cc1F` (configuration not stated) were, in that order, 2.21 and 7.95.
As for `CN(C)Cc1nccn1-c1ccc(N2CCC(NS(=O)(=O)c3ncc(-c4ccc(Cl)s4)s3)C2=O)c(F)c1` (configuration not stated), the logD in series [1] was found to be 2.75.
The same measure, in the same setting: with `O=C1C(NS(=O)(=O)/C=C/c2ccc(Cl)s2)CCN1c1ccc(-n2ccnc2CN2CCC(F)C2)cc1F` (configuration not stated) the figure was 2.58.
Still for that read-out and setting: the same measure for `CNCc1nccn1-c1ccc(N2CCC(NS(=O)(=O)/C=C/c3ccc(Cl)s3)C2=O)c(F)c1` (configuration not stated): 1.7; for `CN(C)Cc1ccn(-c2ccc(N3CCC(NS(=O)(=O)c4cc5ccc(Cl)cc5s4)C3=O)c(F)c2)n1` (configuration not stated): 2.4.
`CN(C)Cc1nccn1-c1ccc(N2CCC(NS(=O)(=O)c3ccc4[nH]cc(Cl)c4c3)C2=O)c(F)c1` (configuration not stated) gave a logD in series [1] of 1.76.
Still for that read-out and setting: with `CN(C)Cc1nocc1-c1ccc(N2CCC(NS(=O)(=O)/C=C/c3ccc(Cl)s3)C2=O)c(F)c1` (configuration not stated) the figure was 3.29; with `C/C(=C\S(=O)(=O)NC1CCN(c2ccc(-n3cnc(CN(C)C)c3)cc2F)C1=O)c1ccc(Cl)s1` (configuration not stated), 1.64; with `CN(C)Cc1nccn1-c1ccc(N2CCC(NS(=O)(=O)c3ccc4cc(Cl)ccc4c3)C2=O)c(F)c1` (configuration not stated), 2.55.
Molecule `CN(C)Cc1nccn1-c1ccc(N2CCC(NS(=O)(=O)/C=C/c3ccc(Cl)s3)C2=O)c(F)c1` (configuration not stated) returned a logD in series [1] of 2.54. In series [2], the bioavailability came to 52%. In addition, the Vd in series [3] came to 0.6 L/kg. Besides, the half-life in series [4] is 60 min. The molecule further came in with a clearance in series [5] of 13 mL/min/kg. The molecule further gave a pKa in series [6] of 7.26.
`CN(C)Cc1nccn1-c1ccc(N2CCC(NS(=O)(=O)c3ccc4c(Cl)c[nH]c4c3)C2=O)c(F)c1` (configuration not stated) gave a logD in series [1] of 1.98.
`CN(C)Cc1cn(-c2ccc(N3CCC(NS(=O)(=O)c4cc5ccc(Cl)cc5s4)C3=O)c(F)c2)cn1` (configuration not stated) returned a logD in series [1] of 1.82.
Same read-out and setting: the same measure for `CCN(C)Cc1nccn1-c1ccc(N2CCC(NS(=O)(=O)/C=C/c3ccc(Cl)s3)C2=O)c(F)c1` (configuration not stated): 2.48; for `CN(C)Cc1nccn1-c1ccc(N2CCC(NS(=O)(=O)c3cc4cc(Cl)ccc4s3)C2=O)c(F)c1` (configuration not stated): 2.59.
On the same count and under the same terms, the same measure for `C/C(=C\S(=O)(=O)NC1CCN(c2ccc(-n3cncc3CN(C)C)cc2F)C1=O)c1ccc(Cl)s1` (configuration not stated): 2.31.
Still for that read-out and setting: with `CN(C)Cc1nccn1-c1ccc(N2CCC(NS(=O)(=O)c3cc4ccc(Cl)cc4s3)C2=O)c(F)c1` (configuration not stated) the figure was 2.58.
In series [1], `CN(C)Cc1nccn1-c1ccc(N2CCC(NS(=O)(=O)CCc3ccc(Cl)s3)C2=O)c(F)c1` (configuration not stated) showed a log distribution coefficient (logD) of 2.32. The bioavailability in series [2] was determined as 10%. For the same molecule, the Vd in series [3] came to 1.1 L/kg. In addition, the half-life in series [4] was 48 min. In series [5], this molecule gave a clearance of 39 mL/min/kg.
For `CN(C)Cc1ccnn1-c1ccc(N2CCC(NS(=O)(=O)c3cc4ccc(Cl)cc4s3)C2=O)c(F)c1` (configuration not stated), the logD in series [1] stood at 3.35.
The same measure, in the same setting: with `C/C(=C\S(=O)(=O)NC1CCN(c2ccc(-n3ccc(CN(C)C)n3)cc2F)C1=O)c1ccc(Cl)s1` (configuration not stated) the figure was 2.2; with `CC(C)N(C)Cc1nccn1-c1ccc(N2CCC(NS(=O)(=O)/C=C/c3ccc(Cl)s3)C2=O)c(F)c1` (configuration not stated), 2.7.
